From ChEMBL document CHEMBL1152423, “Development of N-[11C]methylamino 4-hydroxy-2(1H)-quinolone derivatives as PET radioligands for the glycine-binding site of NMDA receptors” (Bioorg Med Chem, 2009)
Blank lines part the entries; values can stand above or below the molecule they belong to. The source made the active and inactive calls. No cut-off for these calls is given here.

Legend:
[1] = molecular target: Glutamate NMDA receptor; test: Binding affinity to glycine binding site of NMDA receptor in rat brain; assay type: tissue-based
[2] = molecular target: Glutamate NMDA receptor; test: Displacement of [3H]MDL-105519 from glycine binding site of NMDA receptor in rat cortical membrane by liquid scintillation counting; assay type: cell membranes
Procedure, shortened: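 Washed rat cortical membranes in 50 mM Tris–HCl (pH 8.0) were incubated 45 min at 4 °C with [3H]MDL-105,519 (2 nM) plus buffer or displacer. Nonspecific binding was defined with excess unlabeled glycine. Samples were filtered on GF/B, washed three times with ice-cold buffer, and counted by liquid scintillation. Ki came from three determinations, each in triplicate.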

[3] = molecular target: T1, Glutamate NMDA receptor (Rattus norvegicus) (UniProt P35439+Q00959+Q00960+Q00961+Q62645+Q8VHN2+Q9R1M7); test: Binding affinity to glycine binding site of NMDA receptor in hippocampus of rat brain by autoradiography; assay type: tissue-based; settings: tested as the 11C-labelled form
Procedure, shortened: (§1)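 Rat brain sagittal sections were preincubated 30 min at 25 °C in 50 mM Tris–HCl (pH 7.4), then incubated 30 min at 25 °C with the [11C]radioligand (1.59–2.13 nM). Sections were rinsed twice for 3 min in cold buffer, dipped in cold water, dried, and exposed to imaging plates for 60 min. Nonspecific binding was taken with the corresponding unlabeled ligand; specific binding is given per region.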

[4] = molecular target: T1, Glutamate NMDA receptor (Rattus norvegicus); test: Binding affinity to glycine binding site of NMDA receptor in cerebral cortex of rat brain by autoradiography; assay type: tissue-based; settings: tested as the 11C-labelled form; procedure, shortened: as §1
[5] = molecular target: T1, Glutamate NMDA receptor (Rattus norvegicus); test: Binding affinity to glycine binding site of NMDA receptor in thalamus of rat brain by autoradiography; assay type: tissue-based; settings: tested as the 11C-labelled form; procedure, shortened: as §1
[6] = molecular target: T1, Glutamate NMDA receptor (Rattus norvegicus); test: Binding affinity to glycine binding site of NMDA receptor in striatum of rat brain by autoradiography; assay type: tissue-based; settings: tested as the 11C-labelled form; procedure, shortened: as §1
[7] = molecular target: T1, Glutamate NMDA receptor (Rattus norvegicus); test: Binding affinity to glycine binding site of NMDA receptor in cerebellum of rat brain by autoradiography; assay type: tissue-based; settings: tested as the 11C-labelled form; procedure, shortened: as §1
[8] = molecular target: T1, Glutamate NMDA receptor (Rattus norvegicus); test: Binding affinity to glycine binding site of NMDA receptor in hippocampus of rat brain by autoradiography in presence of glycine; assay type: tissue-based; settings: tested as the 11C-labelled form
Procedure, shortened: (§2)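 Hippocampal binding on rat brain slices: 30 min at 25 °C in 50 mM Tris–HCl (pH 7.4) with [11C]radioligand (1.59–2.13 nM), with or without a glycine-site drug (agonists at 1 mM). Slices were rinsed, dried and exposed to imaging plates for 60 min. PSL with drug was divided by PSL without drug to give % total binding, averaged over at least triplicate sections from three animals.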

[9] = molecular target: T1, Glutamate NMDA receptor (Rattus norvegicus); test: Binding affinity to glycine binding site of NMDA receptor in hippocampus of rat brain by autoradiography in presence of glycine-site agonist D-serine; assay type: tissue-based; settings: tested as the 11C-labelled form; procedure, shortened: as §2
[10] = molecular target: T1, Glutamate NMDA receptor (Rattus norvegicus); test: Binding affinity to glycine binding site of NMDA receptor in hippocampus of rat brain by autoradiography in presence of glycine-site antagonist L-703717; assay type: tissue-based; settings: tested as the 11C-labelled form; procedure, shortened: as §2
[11] = molecular target: T1, Glutamate NMDA receptor (Rattus norvegicus); test: Binding affinity to glycine binding site of NMDA receptor in hippocampus of rat brain by autoradiography in presence of glycine-site antagonist methoxy-MDL-104653; assay type: tissue-based; settings: tested as the 11C-labelled form; procedure, shortened: as §2
[12] = molecular target: T1, Glutamate NMDA receptor (Rattus norvegicus); test: Binding affinity to glycine binding site of NMDA receptor in hippocampus of rat brain by autoradiography in presence of glycine-site antagonist MDL-105519; assay type: tissue-based; settings: tested as the 11C-labelled form; procedure, shortened: as §2
[13] = system: Blood; test: Biodistribution in ddY mouse blood assessed per gram of tissue at 7.4 MBq, iv after 1 min by gamma counting; assay type: ADME, organism-based; settings: in vivo
Procedure, shortened: (§3)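 ddY mice (35–45 g) received about 7.4 MBq of [11C]radioligand in 0.2 ml into the tail vein and were decapitated at 1 or 30 min. Blood, cerebrum and cerebellum were gamma-counted with decay correction and expressed as % injected dose/g; tissue/blood ratios were derived. n=3 or 5.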

[14] = Biodistribution in ddY mouse cerebrum assessed per gram of tissue at 7.4 MBq, iv after 1 min by gamma counting; assay type: ADME, organism-based; settings: in vivo; procedure, shortened: as §3
[15] = system: Cerebellum; test: Biodistribution in ddY mouse cerebellum assessed per gram of tissue at 7.4 MBq, iv after 1 min by gamma counting; assay type: ADME, organism-based; settings: in vivo; procedure, shortened: as §3
[16] = system: Blood; test: Biodistribution in ddY mouse blood assessed per gram of tissue at 7.4 MBq, iv after 30 mins by gamma counting; assay type: ADME, organism-based; settings: in vivo, 0.5 h; procedure, shortened: as §3
[17] = Biodistribution in ddY mouse cerebrum assessed per gram of tissue at 7.4 MBq, iv after 30 mins by gamma counting; assay type: ADME, organism-based; settings: in vivo, 0.5 h; procedure, shortened: as §3
[18] = system: Cerebellum; test: Biodistribution in ddY mouse cerebellum assessed per gram of tissue at 7.4 MBq, iv after 30 mins by gamma counting; assay type: ADME, organism-based; settings: in vivo, 0.5 h; procedure, shortened: as §3
[19] = Ratio of drug level in cerebrum to blood of ddY mouse at 7.4 MBq, iv after 1 min; assay type: ADME, organism-based; procedure, shortened: as §3
[20] = Ratio of drug level in cerebellum to blood of ddY mouse at 7.4 MBq, iv after 1 min; assay type: ADME, organism-based; procedure, shortened: as §3
[21] = Ratio of drug level in cerebrum to blood of ddY mouse at 7.4 MBq, iv after 30 mins; assay type: ADME, organism-based; procedure, shortened: as §3
[22] = Ratio of drug level in cerebellum to blood of ddY mouse at 7.4 MBq, iv after 30 mins; assay type: ADME, organism-based; procedure, shortened: as §3
[23] = n-Octanol-sodium phosphate buffer partition coefficient, log D at pH 7.4 after 15 mins by shake-flask method; assay type: physicochemical
Procedure, shortened: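 Compound (1–2 mg) was shaken 15 min at ambient temperature in n-octanol and 10 mM phosphate buffer (pH 7.4). The mixture was centrifuged at 2500 rpm for 5 min, and both layers were analysed by HPLC (n=3).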

[24] = Plasma protein binding in rat at 0.67 to 0.89 […] after 30 mins by ultrafiltration; assay type: ADME, cell-free; settings: read-out: PPB (converted)
Procedure, shortened: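 Rat serum was diluted 10-fold in 66 mM phosphate buffer (pH 7.4) containing [11C]radioligand (0.67–0.89 MBq) and incubated 30 min at 30 °C. It was then ultrafiltered by centrifugation at 2000 rpm for 15 min. Radioactivity in whole plasma and in filtrate was counted to give % bound (mean, n=3).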

Compound: COc1cccc(-c2c(O)c3c(I)cc(Cl)cc3[nH]c2=O)c1
Ki [1]: 10.3 nM

Compound: COc1cccc(-c2c(O)c3c(N(C)C)cc(Cl)cc3[nH]c2=O)c1
Ki [2]: 566 nM

Compound: COc1ccc(Cc2cccc(-c3c(O)c4ccc(Cl)cc4[nH]c3=O)c2)cc1
Ki [2]: 5.12 nM
logD at 0.25 h [23]: 3.47
fraction unbound at 0.5 h [24]: 0.06

Compound: [11CH3]Nc1ccc(Cc2cccc(-c3c(O)c4ccc(Cl)cc4[nH]c3=O)c2)cc1
Drug uptake [13]: 13.08 %ID
Drug uptake [14]: 0.4 %ID
Drug uptake [15]: 0.48 %ID
Drug uptake [16]: 3.93 %ID/g
Drug uptake [17]: 0.17 %ID/g
Drug uptake [18]: 0.23 %ID/g
Kp at 1 min [19]: 0.031
Kp at 1 min [20]: 0.037
Kp at 0.5 h [21]: 0.043
Kp at 0.5 h [22]: 0.058

Compound: CN(C)c1ccc(Cc2cccc(-c3c(O)c4ccc(Cl)cc4[nH]c3=O)c2)cc1
Ki [2]: 22.2 nM

The remaining lines, values ahead:

Ki [2]: 11.8 nM
Activity [3]: 89%
Activity [4]: Active
Activity [5]: Active
Activity [6]: Active
Activity [7]: 75%
Activity [8]: 59%
Activity [9]: 59%
Activity [10]: 64%
Activity [11]: 64%
Activity [12]: 64%
Compound: CCc1cc(Cl)cc2[nH]c(=O)c(-c3cccc(NC)c3)c(O)c12

Drug uptake [13]: 29.16 %ID
Drug uptake [14]: 0.5 %ID
Drug uptake [15]: 0.72 %ID
Drug uptake [16]: 10.66 %ID/g
Drug uptake [17]: 0.32 %ID/g
Drug uptake [18]: 0.44 %ID/g
Kp at 1 min [19]: 0.018
Kp at 1 min [20]: 0.026
Kp at 0.5 h [21]: 0.03
Kp at 0.5 h [22]: 0.042
Compound: CCc1cc(Cl)cc2[nH]c(=O)c(-c3cccc(O[11CH3])c3)c(O)c12

Ki [2]: 715 nM
Compound: CNc1cc(Cl)cc2[nH]c(=O)c(-c3cccc(OC)c3)c(O)c12
